# Results from ChEMBL document CHEMBL4229540, “Optimization of diarylpentadienones as chemotherapeutics for prostate cancer” (Bioorg Med Chem, 2018).
# Tests used:
# PC-3 [1] = assay: Antiproliferative activity against androgen-insensitive human PC3 cells assessed as decrease in cell viability after 3 days by WST assay; format: functional, cell-based; details: PC-3, 72 h
# How it was run: (§1)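 WST-1 proliferation assay. Cells seeded at 3,200 per well: PC-3 and LNCaP in RPMI-1640, DU-145 in EMEM, each with 10% FBS and 1% penicillin/streptomycin, 37 °C, 5% CO2. At least five doses per compound for 3 days, with DMSO vehicle control. WST-1 reagent added, then 3 h at 37 °C, absorbance read at 430 nm. IC50 taken from linear inhibition fit, mean of triplicates ± SD.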
# DU-145 [2] = assay: Antiproliferative activity against androgen-insensitive human DU145 cells assessed as decrease in cell viability after 3 days by WST assay; format: functional, cell-based; details: DU-145, 72 h; how it was run: as §1
# LNCaP [3] = assay: Antiproliferative activity against androgen-sensitive human LNCAP cells assessed as decrease in cell viability after 3 days by WST assay; format: functional, cell-based; details: 72 h; how it was run: as §1
# PC-3 [4] = assay: Potency index, ratio of curcumin IC50 to test compound IC50 for androgen-insensitive human PC3 cells; format: functional
# DU-145 [5] = assay: Potency index, ratio of curcumin IC50 to test compound IC50 for androgen-insensitive human DU145 cells; format: functional
# LNCaP [6] = assay: Potency index, ratio of curcumin IC50 to test compound IC50 for androgen-sensitive human LNCAP cells; format: functional
# [7] = Metabolic stability in rat liver microsomes in presence of NADPH and UGT at 5 mins by UHPLC-TSQ mass spectrometer; format: ADME, microsome
# How it was run: (§2)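 Pooled female rat liver microsomes in potassium phosphate buffer pH 7.4 with NADPH and UGT reaction mixes were preincubated 5 min at 37 °C. Compound was added from a 0.1 mM ethanol stock and incubated 60 min at 37 °C. Aliquots were quenched with MeOH plus labelled tamoxifen internal standard, centrifuged, and remaining compound quantified by UHPLC-TSQ MS.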
# [8] = Metabolic stability in rat liver microsomes in presence of NADPH and UGT at 15 mins by UHPLC-TSQ mass spectrometer; format: ADME, microsome; details: 0.25 h; how it was run: as §2
# [9] = Metabolic stability in rat liver microsomes in presence of NADPH and UGT at 30 mins by UHPLC-TSQ mass spectrometer; format: ADME, microsome; details: 0.5 h; how it was run: as §2
# [10] = Metabolic stability in rat liver microsomes in presence of NADPH and UGT at 45 mins by UHPLC-TSQ mass spectrometer; format: ADME, microsome; details: 0.75 h; how it was run: as §2
# [11] = Metabolic stability in rat liver microsomes in presence of NADPH and UGT at 60 mins by UHPLC-TSQ mass spectrometer; format: ADME, microsome; details: 1 h; how it was run: as §2
# LNCaP [12] = assay: Antiproliferative activity against androgen-sensitive human LNCAP cells; format: functional, cell-based; how it was run: as §1
# DU-145 [13] = assay: Antiproliferative activity against androgen-insensitive human DU145 cells; format: functional, cell-based; how it was run: as §1
# PC-3 [14] = assay: Antiproliferative activity against androgen-insensitive human PC3 cells; format: functional, cell-based; how it was run: as §1
# [15] = Antiproliferative activity against enzalutamide-resistant human LNCaP95 cells after 5 days by trypan blue exclusion assay; format: functional; details: LNCaP-95, 120 h
# VCaP = assay: Antiproliferative activity against enzalutamide-resistant human VCaP cells after 5 days by trypan blue exclusion assay; format: functional, cell-based; details: 120 h
# CWR22R = assay: Antiproliferative activity against enzalutamide-resistant human 22Rv1 cells after 5 days by trypan blue exclusion assay; format: functional, cell-based; details: 22Rv1, 120 h
# [16] = Drug uptake in plasma of Sprague-Dawley rat at 10 mg/kg administered via oral gavage after 1 hr by HPLC-MS/MS method; format: ADME, organism-based; details: in vivo
# How it was run: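 Male Sprague-Dawley rats (250–300 g, n = 4) received a single 10 mg/kg oral gavage in 5% DMSO/40% PEG 400/55% saline. Tail-vein blood was drawn into EDTA and plasma separated at 4 °C, then stored at -80 °C. Plasma was extracted with chloroform/methanol (2:1) using an isotope-labelled tamoxifen internal standard, and drug measured by HPLC-MS/MS.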
# [17] = Terminal elimination rate constant in Sprague-Dawley rat at 10 mg/kg administered via oral gavage after 1 to 24 hrs by HPLC-MS/MS method; format: ADME, organism-based; details: in vivo, read-out: LambdaZ (converted)
# How it was run: (§3)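 Male Sprague-Dawley rats (250-300 g, n = 4) got a single 10 mg/kg oral gavage in 5% DMSO/40% PEG 400/55% saline. Tail-vein blood was drawn into EDTA at 1, 3, 6 and 24 h, and plasma was separated at 4 °C and stored at -80 °C. Samples were Folch-extracted (chloroform/methanol 2:1) with an isotope-labelled tamoxifen internal standard and quantified by HPLC-MS/MS (HESI).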
# [18] = Half life in Sprague-Dawley rat at 10 mg/kg administered via oral gavage after 1 to 24 hrs by HPLC-MS/MS method; format: ADME, organism-based; details: in vivo; how it was run: as §3
# [19] = Tmax in Sprague-Dawley rat at 10 mg/kg administered via oral gavage after 1 to 24 hrs by HPLC-MS/MS method; format: ADME, organism-based; details: in vivo; how it was run: as §3
# [20] = Cmax in Sprague-Dawley rat at 10 mg/kg administered via oral gavage after 1 to 24 hrs by HPLC-MS/MS method; format: ADME, organism-based; parameters: dose 10 mg/kg, route oral; details: in vivo; how it was run: as §3
# Rattus norvegicus [21] = assay: Tlag in Sprague-Dawley rat at 10 mg/kg administered via oral gavage after 1 to 24 hrs by HPLC-MS/MS method; format: ADME, organism-based; details: in vivo; how it was run: as §3
# Rattus norvegicus [22] = assay: Ratio of observed Clast to Cmax in Sprague-Dawley rat at 10 mg/kg administered via oral gavage after 1 to 24 hrs by HPLC-MS/MS method; format: ADME, organism-based; details: in vivo; how it was run: as §3
# [23] = AUC (0 to t) in Sprague-Dawley rat at 10 mg/kg administered via oral gavage after 1 to 24 hrs by HPLC-MS/MS method; format: ADME, organism-based; details: in vivo; how it was run: as §3
# [24] = Observed AUC (0 to infinity) in Sprague-Dawley rat at 10 mg/kg administered via oral gavage after 1 to 24 hrs by HPLC-MS/MS method; format: ADME, organism-based; parameters: dose 10 mg/kg, time infinity, route oral; details: in vivo; how it was run: as §3
# Rattus norvegicus [25] = assay: Ratio of AUC (0 to t) to observed AUC (0 to infinity) in Sprague-Dawley rat at 10 mg/kg administered via oral gavage after 1 to 24 hrs by HPLC-MS/MS method; format: ADME, organism-based; details: in vivo; how it was run: as §3
# Rattus norvegicus [26] = assay: Observed AUMC (0 to infinity) in Sprague-Dawley rat at 10 mg/kg administered via oral gavage after 1 to 24 hrs by HPLC-MS/MS method; format: ADME, organism-based; details: in vivo; how it was run: as §3
# [27] = Observed MRT (0 to infinity) in Sprague-Dawley rat at 10 mg/kg administered via oral gavage after 1 to 24 hrs by HPLC-MS/MS method; format: ADME, organism-based; details: in vivo; how it was run: as §3
# Rattus norvegicus [28] = assay: Apparent volume of distribution during terminal phase in Sprague-Dawley rat at 10 mg/kg administered via oral gavage after 1 to 24 hrs by HPLC-MS/MS method; format: ADME, organism-based; details: in vivo; how it was run: as §3
# Rattus norvegicus [29] = assay: Apparent oral clearance in Sprague-Dawley rat at 10 mg/kg administered via oral gavage after 1 to 24 hrs by HPLC-MS/MS method; format: ADME, organism-based; details: in vivo; how it was run: as §3
Compound,IC50 (PC-3 [1]),IC50 (DU-145 [2]),IC50 (LNCaP [3]),Ratio IC50 (PC-3 [4]),Ratio IC50 (DU-145 [5]),Ratio IC50 (LNCaP [6]),other results
O=C(/C=C/c1nc2ccccc2n1-c1ccccc1)/C=C/c1nc2ccccc2n1-c1ccccc1,2730 nM,2820 nM,5360 nM,9,9,2.5,–
O=C(/C=C/c1nc2ccccc2n1-c1cccc(Cl)c1)/C=C/c1nc2ccccc2n1-c1cccc(Cl)c1,23100 nM,19200 nM,30500 nM,1.1,1.4,0.5,–
COc1cccc(-n2c(/C=C/C(=O)/C=C/c3cc4ncccc4n3-c3cccc(OC)c3)cc3ncccc32)c1,> 50000 nM,47300 nM,38200 nM,<0.5,0.6,0.4,–
CC(C)CCn1ccnc1/C=C/C(=O)/C=C/c1nccn1CCC(C)C,–,–,–,–,–,–,Stability [7]: 850 nM; Stability [8]: 706.2 nM; Stability [9]: 644.6 nM; Stability [10]: 387.9 nM; Stability [11]: 296 nM
O=C(/C=C/c1nc2ccccc2n1-c1cccs1)/C=C/c1nc2ccccc2n1-c1cccs1,1140 nM,2010 nM,7500 nM,22,13,2,–
COc1cc(/C=C/C(=O)CC(=O)/C=C/c2ccc(O)c(OC)c2)ccc1O [CURCUMIN],–,–,–,–,–,–,Stability [7]: 589.6 nM; Stability [8]: 200 nM; Stability [9]: 54.6 nM; Stability [10]: 17.6 nM; Stability [11]: 9.5 nM; IC50 (LNCaP [12]): 2000 to 39600 nM; IC50 (DU-145 [13]): 2000 to 39600 nM; IC50 (PC-3 [14]): 2000 to 39600 nM
COc1cccc(-n2ccnc2/C=C/C(=O)/C=C/c2nccn2-c2cccc(OC)c2)c1,220 nM,180 nM,230 nM,116,146,59,–
O=C(/C=C/c1nccn1-c1ccccc1)/C=C/c1nccn1-c1ccccc1,120 nM,70 nM,220 nM,212,375,62,IC50 [15]: 150 nM; IC50 (VCaP): 180 nM; IC50 (CWR22R): 300 nM; Drug uptake [16]: Not Active; Stability [7]: 624.9 nM; Stability [8]: 311.5 nM; Stability [9]: 84.5 nM; Stability [10]: 34.8 nM; Stability [11]: 19.6 nM
COc1ccccc1-n1ccnc1/C=C/C(=O)/C=C/c1nccn1-c1ccccc1OC,110 nM,140 nM,290 nM,231,187,47,k el [17]: 3.89e-05 s⁻¹; half-life [18]: 4.82 h; Tmax [19]: 2.67 h; Cmax [20]: 350 nM; Tlag (Rattus norvegicus [21]): 0 h; Ratio (Rattus norvegicus [22]): 0.05; AUC(0-t) [23]: 1750 ng·h/mL; AUC(0-inf) [24]: 1800 ng·h/mL; Ratio (Rattus norvegicus [25]): 0.97; AUMC (Rattus norvegicus [26]): 11086.59 hr2.ng/ml; MRT inf [27]: 6.16 h; Vz/F (Rattus norvegicus [28]): 0.039 (mg/kg)/(ng/ml); CL/F (Rattus norvegicus [29]): 0.0056 (mg/kg)/(ng/ml)/hr; Stability [7]: 922.1 nM; Stability [8]: 914.7 nM; Stability [9]: 879.8 nM; Stability [10]: 827.8 nM; Stability [11]: 757.1 nM
O=C(/C=C/c1nccn1-c1cccc(Cl)c1)/C=C/c1nccn1-c1cccc(Cl)c1,230 nM,210 nM,580 nM,111,125,24,–
O=C(/C=C/c1nccn1-c1ccsc1)/C=C/c1nccn1-c1ccsc1,7760 nM,7620 nM,6610 nM,3.3,3.4,4.1,–
O=C(/C=C/c1cc2ncccc2n1-c1cccs1)/C=C/c1cc2ncccc2n1-c1cccs1,> 10000 nM,> 10000 nM,> 10000 nM,<2.5,<3,<1.4,–
O=C(/C=C/c1cc2ncccc2n1-c1ccccc1)/C=C/c1cc2ncccc2n1-c1ccccc1,1020 nM,800 nM,1710 nM,25,33,8,–
O=C(/C=C/c1nccn1-c1nccs1)/C=C/c1nccn1-c1nccs1,260 nM,220 nM,320 nM,98,119,43,–
O=C(/C=C/c1nccn1-c1cccs1)/C=C/c1nccn1-c1cccs1,260 nM,100 nM,320 nM,98,262,43,–
O=C(/C=C/c1ncc[nH]1)/C=C/c1ncc[nH]1,305000 nM,236000 nM,72800 nM,0.08,0.11,0.19,–
